Test results taken from ChEMBL document CHEMBL5303300, “EUbOPEN Chemogenomics Library - Multiplex” (2023).
Several values for one entry are separate records, joined by “and”; a condition that tells them apart may be missing. Equal entries are not always repeated.

How the values were obtained:
Type in all cases: toxicity, cell-based
[1] = test system: Fibroblast; assay: Multiplex assay against human fibroblast; settings: number of replicates 2
How it was run: (§1)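 Phenotypes for tubulin, mitochondrial mass and membrane permeability are expressed as per cents of healthy-nucleus cells. Cells were stained live at seeding with Hoechst33342, BioTracker Green Microtubule Cytoskeleton Dye, MitoTracker Red and Annexin V Alexa Fluor 680, then imaged after compound addition on a CQ1 microscope at 37°C and 5% CO2. Machine-learning gating in CellPathfinder separated Hoechst high-intensity objects from normal cells, divided normal cells by nuclear state (healthy, pyknosed, fragmented) and divided pyknosed cells into mitotic or apoptotic.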

[2] = test system: U2OS; assay: Multiplex assay against U2OS; settings: human, number of replicates 2; how it was run: as §1
[3] = test system: HEK-293T; assay: Multiplex assay against HEK293T; settings: human, number of replicates 2; how it was run: as §1
[4] = 12 h, 1 µM, compound concentration 1 uM
[5] = 12 h, 10 µM, compound concentration 10 uM
[6] = 24 h, 1 µM, compound concentration 1 uM
[7] = 24 h, 10 µM, compound concentration 10 uM
[8] = 48 h, 1 µM, compound concentration 1 uM
[9] = 48 h, 10 µM, compound concentration 10 uM

O=C1CCCN1CCNc1nc(Nc2ccc(Cl)c(Cl)c2)ncc1C(F)(F)F
Population Apoptotic (%) [1, 4]: 38% and 28%
Population Fragmented Nuclei (%) [1, 4]: 10% and 8%
Population Healthy Nuclei (%) [1, 4]: 76% and 68%
Population Hoechst High Intensity Objects (%) [1, 4]: 0%
Population Membrane Permeable-Phenotype (%) [1, 4]: 2% and 1%
Population Mitochondria Different-Phenotype (%) [1, 4]: 1%
Population Mitotic Cells (%) [1, 4]: 61% and 71%
Population Normal (%) [1, 4]: 100%
Population Pyknosed Nuclei (%) [1, 4]: 13% and 22%
Population Tubulin-Different-Phenotype (%) [1, 4]: 12% and 9%
Total Cell Count [1, 4]: 233 and 219
Population Apoptotic (%) [1, 5]: 52% and 36%
Population Fragmented Nuclei (%) [1, 5]: 6% and 15%
Population Healthy Nuclei (%) [1, 5]: 40% and 52%
Population Hoechst High Intensity Objects (%) [1, 5]: 0%
Population Membrane Permeable-Phenotype (%) [1, 5]: 19% and 26%
Population Mitochondria Different-Phenotype (%) [1, 5]: 1% and 4%
Population Mitotic Cells (%) [1, 5]: 47% and 63%
Population Normal (%) [1, 5]: 100%
Population Pyknosed Nuclei (%) [1, 5]: 52% and 32%
Population Tubulin-Different-Phenotype (%) [1, 5]: 35% and 50%
Total Cell Count [1, 5]: 138 and 193
Population Apoptotic (%) [1, 6]: 54% and 41%
Population Fragmented Nuclei (%) [1, 6]: 8% and 6%
Population Healthy Nuclei (%) [1, 6]: 76% and 70%
Population Hoechst High Intensity Objects (%) [1, 6]: 0%
Population Membrane Permeable-Phenotype (%) [1, 6]: 5%
Population Mitochondria Different-Phenotype (%) [1, 6]: 1% and 0%
Population Mitotic Cells (%) [1, 6]: 45% and 58%
Population Normal (%) [1, 6]: 100%
Population Pyknosed Nuclei (%) [1, 6]: 14% and 22%
Population Tubulin-Different-Phenotype (%) [1, 6]: 14% and 9%
Total Cell Count [1, 6]: 234 and 227
Population Apoptotic (%) [1, 7]: 70% and 60%
Population Fragmented Nuclei (%) [1, 7]: 6% and 15%
Population Healthy Nuclei (%) [1, 7]: 44% and 50%
Population Hoechst High Intensity Objects (%) [1, 7]: 0%
Population Membrane Permeable-Phenotype (%) [1, 7]: 16% and 14%
Population Mitochondria Different-Phenotype (%) [1, 7]: 3% and 5%
Population Mitotic Cells (%) [1, 7]: 29% and 39%
Population Normal (%) [1, 7]: 99% and 100%
Population Pyknosed Nuclei (%) [1, 7]: 48% and 34%
Population Tubulin-Different-Phenotype (%) [1, 7]: 53% and 50%
Total Cell Count [1, 7]: 135 and 198
Population Apoptotic (%) [1, 8]: 82% and 66%
Population Fragmented Nuclei (%) [1, 8]: 13% and 11%
Population Healthy Nuclei (%) [1, 8]: 73% and 72%
Population Hoechst High Intensity Objects (%) [1, 8]: 0%
Population Membrane Permeable-Phenotype (%) [1, 8]: 2% and 1%
Population Mitochondria Different-Phenotype (%) [1, 8]: 0%
Population Mitotic Cells (%) [1, 8]: 17% and 33%
Population Normal (%) [1, 8]: 100% and 99%
Population Pyknosed Nuclei (%) [1, 8]: 12% and 15%
Population Tubulin-Different-Phenotype (%) [1, 8]: 11% and 6%
Total Cell Count [1, 8]: 230 and 215
Population Apoptotic (%) [1, 9]: 89% and 74%
Population Fragmented Nuclei (%) [1, 9]: 9% and 17%
Population Healthy Nuclei (%) [1, 9]: 52% and 53%
Population Hoechst High Intensity Objects (%) [1, 9]: 0%
Population Membrane Permeable-Phenotype (%) [1, 9]: 21% and 12%
Population Mitochondria Different-Phenotype (%) [1, 9]: 0% and 2%
Population Mitotic Cells (%) [1, 9]: 10% and 25%
Population Normal (%) [1, 9]: 99% and 100%
Population Pyknosed Nuclei (%) [1, 9]: 37% and 28%
Population Tubulin-Different-Phenotype (%) [1, 9]: 40% and 31%
Total Cell Count [1, 9]: 124 and 180
Population Apoptotic (%) [2, 4]: 50% and 68%
Population Fragmented Nuclei (%) [2, 4]: 5% and 3%
Population Healthy Nuclei (%) [2, 4]: 70% and 91%
Population Hoechst High Intensity Objects (%) [2, 4]: 0%
Population Membrane Permeable-Phenotype (%) [2, 4]: 0% and 3%
Population Mitochondria Different-Phenotype (%) [2, 4]: 0% and 1%
Population Mitotic Cells (%) [2, 4]: 50% and 31%
Population Normal (%) [2, 4]: 100%
Population Tubulin-Different-Phenotype (%) [2, 4]: 91% and 81%
Population Apoptotic (%) [2, 5]: 100% and 57%
Population Healthy Nuclei (%) [2, 5]: 73% and 80%
Population Hoechst High Intensity Objects (%) [2, 5]: 0%
Population Membrane Permeable-Phenotype (%) [2, 5]: 7% and 5%
Population Mitochondria Different-Phenotype (%) [2, 5]: 7% and 0%
Population Normal (%) [2, 5]: 100% and 99%
Population Pyknosed Nuclei (%) [2, 5]: 5% and 13%
Population Tubulin-Different-Phenotype (%) [2, 5]: 64% and 50%
Population Apoptotic (%) [2, 6]: 100% and 73%
Population Fragmented Nuclei (%) [2, 6]: 0% and 3%
Population Healthy Nuclei (%) [2, 6]: 90%
Population Hoechst High Intensity Objects (%) [2, 6]: 0%
Population Membrane Permeable-Phenotype (%) [2, 6]: 0% and 2%
Population Mitochondria Different-Phenotype (%) [2, 6]: 0%
Population Normal (%) [2, 6]: 100%
Population Pyknosed Nuclei (%) [2, 6]: 9% and 5%
Population Tubulin-Different-Phenotype (%) [2, 6]: 96% and 79%
Population Apoptotic (%) [2, 7]: 70% and 80%
Population Healthy Nuclei (%) [2, 7]: 86% and 70%
Population Hoechst High Intensity Objects (%) [2, 7]: 0%
Population Membrane Permeable-Phenotype (%) [2, 7]: 3%
Population Mitochondria Different-Phenotype (%) [2, 7]: 1% and 0%
Population Mitotic Cells (%) [2, 7]: 29% and 20%
Population Normal (%) [2, 7]: 100%
Population Pyknosed Nuclei (%) [2, 7]: 10% and 12%
Population Tubulin-Different-Phenotype (%) [2, 7]: 57% and 35%
Population Apoptotic (%) [2, 8]: 71% and 84%
Population Fragmented Nuclei (%) [2, 8]: 8% and 3%
Population Healthy Nuclei (%) [2, 8]: 79% and 92%
Population Hoechst High Intensity Objects (%) [2, 8]: 0%
Population Membrane Permeable-Phenotype (%) [2, 8]: 0% and 1%
Population Mitochondria Different-Phenotype (%) [2, 8]: 2% and 0%
Population Mitotic Cells (%) [2, 8]: 28% and 15%
Population Normal (%) [2, 8]: 100%
Population Pyknosed Nuclei (%) [2, 8]: 12% and 4%
Population Tubulin-Different-Phenotype (%) [2, 8]: 95% and 87%
Population Apoptotic (%) [2, 9]: 86% and 75%
Population Fragmented Nuclei (%) [2, 9]: 5% and 6%
Population Healthy Nuclei (%) [2, 9]: 79% and 76%
Population Hoechst High Intensity Objects (%) [2, 9]: 0%
Population Membrane Permeable-Phenotype (%) [2, 9]: 4% and 2%
Population Mitochondria Different-Phenotype (%) [2, 9]: 0% and 2%
Population Mitotic Cells (%) [2, 9]: 13% and 25%
Population Normal (%) [2, 9]: 99% and 100%
Population Pyknosed Nuclei (%) [2, 9]: 14% and 17%
Population Tubulin-Different-Phenotype (%) [2, 9]: 67% and 47%
Population Apoptotic (%) [3, 4]: 57% and 53%
Population Fragmented Nuclei (%) [3, 4]: 5% and 3%
Population Healthy Nuclei (%) [3, 4]: 80% and 83%
Population Hoechst High Intensity Objects (%) [3, 4]: 9%
Population Membrane Permeable-Phenotype (%) [3, 4]: 3% and 1%
Population Mitochondria Different-Phenotype (%) [3, 4]: 26% and 20%
Population Mitotic Cells (%) [3, 4]: 42% and 46%
Population Normal (%) [3, 4]: 90%
Population Pyknosed Nuclei (%) [3, 4]: 13%
Population Tubulin-Different-Phenotype (%) [3, 4]: 60% and 61%
Total Cell Count [3, 4]: 624 and 889
Population Apoptotic (%) [3, 5]: 57% and 62%
Population Fragmented Nuclei (%) [3, 5]: 3% and 5%
Population Healthy Nuclei (%) [3, 5]: 76%
Population Hoechst High Intensity Objects (%) [3, 5]: 11% and 7%
Population Membrane Permeable-Phenotype (%) [3, 5]: 5% and 4%
Population Mitochondria Different-Phenotype (%) [3, 5]: 30% and 21%
Population Mitotic Cells (%) [3, 5]: 42% and 37%
Population Normal (%) [3, 5]: 88% and 92%
Population Pyknosed Nuclei (%) [3, 5]: 19% and 18%
Population Tubulin-Different-Phenotype (%) [3, 5]: 67% and 66%
Total Cell Count [3, 5]: 488 and 473
Population Apoptotic (%) [3, 6]: 57% and 53%
Population Fragmented Nuclei (%) [3, 6]: 9% and 7%
Population Healthy Nuclei (%) [3, 6]: 80% and 81%
Population Hoechst High Intensity Objects (%) [3, 6]: 8% and 9%
Population Membrane Permeable-Phenotype (%) [3, 6]: 2% and 1%
Population Mitochondria Different-Phenotype (%) [3, 6]: 5% and 4%
Population Mitotic Cells (%) [3, 6]: 42% and 46%
Population Normal (%) [3, 6]: 91% and 90%
Population Pyknosed Nuclei (%) [3, 6]: 10%
Population Tubulin-Different-Phenotype (%) [3, 6]: 32% and 31%
Total Cell Count [3, 6]: 951 and 1356
Population Apoptotic (%) [3, 7]: 56% and 71%
Population Fragmented Nuclei (%) [3, 7]: 7% and 5%
Population Healthy Nuclei (%) [3, 7]: 78% and 79%
Population Hoechst High Intensity Objects (%) [3, 7]: 8% and 7%
Population Membrane Permeable-Phenotype (%) [3, 7]: 5% and 3%
Population Mitochondria Different-Phenotype (%) [3, 7]: 13% and 8%
Population Mitotic Cells (%) [3, 7]: 43% and 28%
Population Normal (%) [3, 7]: 91% and 92%
Population Pyknosed Nuclei (%) [3, 7]: 13% and 15%
Population Tubulin-Different-Phenotype (%) [3, 7]: 39% and 36%
Total Cell Count [3, 7]: 751 and 650
Population Apoptotic (%) [3, 8]: 17% and 24%
Population Fragmented Nuclei (%) [3, 8]: 14% and 12%
Population Healthy Nuclei (%) [3, 8]: 82% and 83%
Population Hoechst High Intensity Objects (%) [3, 8]: 10% and 12%
Population Membrane Permeable-Phenotype (%) [3, 8]: 6% and 2%
Population Mitochondria Different-Phenotype (%) [3, 8]: 0%
Population Mitotic Cells (%) [3, 8]: 82% and 75%
Population Normal (%) [3, 8]: 89% and 87%
Population Pyknosed Nuclei (%) [3, 8]: 3%
Population Tubulin-Different-Phenotype (%) [3, 8]: 14% and 17%
Total Cell Count [3, 8]: 2336 and 2853
Population Apoptotic (%) [3, 9]: 23% and 27%
Population Fragmented Nuclei (%) [3, 9]: 11% and 9%
Population Healthy Nuclei (%) [3, 9]: 83% and 86%
Population Hoechst High Intensity Objects (%) [3, 9]: 8% and 5%
Population Membrane Permeable-Phenotype (%) [3, 9]: 5% and 4%
Population Mitochondria Different-Phenotype (%) [3, 9]: 2% and 3%
Population Mitotic Cells (%) [3, 9]: 76% and 72%
Population Normal (%) [3, 9]: 91% and 94%
Population Pyknosed Nuclei (%) [3, 9]: 5% and 4%
Population Tubulin-Different-Phenotype (%) [3, 9]: 16% and 28%
Total Cell Count [3, 9]: 1562 and 1106
